According to ChEMBL document CHEMBL5724801, “EUbOPEN Chemogenomics Library - Multiplex” (2024):
Values joined by “and” are separate entries in the source; they are usually repeats but may differ in a detail not shown here. Equal values may be shown once.

System: U2OS
Assay: Multiplex assay against U2OS
Assay type: toxicity, cell-based
Conditions: human
In short: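 Values for tubulin, mitochondrial-mass and membrane-permeability phenotypes are per cents of cells with healthy nuclei. These cells were identified by CellPathfinder machine-learning gating of live cells that had been stained at seeding with Hoechst33342, BioTracker Green Microtubule Cytoskeleton Dye, MitoTracker Red and Annexin V Alexa Fluor 680 and imaged on a CQ1 microscope at 37°C and 5% CO2 after compound addition. The gating first set Hoechst high-intensity objects apart from normal cells, then split normal cells into healthy, pyknosed or fragmented nuclei, and pyknosed cells into mitotic or apoptotic.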

[1] = 12 h, 1 µM, compound concentration 1 uM
[2] = 12 h, 10 µM, compound concentration 10 uM
[3] = 24 h, 1 µM, compound concentration 1 uM
[4] = 24 h, 10 µM, compound concentration 10 uM
[5] = 48 h, 1 µM, compound concentration 1 uM
[6] = 48 h, 10 µM, compound concentration 10 uM

Question: For Cc1cccc(NC(=O)CN2CCC(c3ccccn3)CC2)c1.Cl.Cl, which “Population Apoptotic (%)” value [1] is on record?
Answer: 90% and 57%

Question: What about the “Population Fragmented Nuclei (%)” value [1] of the same compound?
Answer: 27% and 17%

Question: What about the “Population Healthy Nuclei (%)” value [1] of the same compound?
Answer: 67% and 76%

Question: And the “Population Hoechst High Intensity Objects (%)” value [1]?
Answer: 1% and 0%

Question: What about the “Population Membrane Permeable-Phenotype (%)” value [1] of the same compound?
Answer: 5% and 4%

Question: And the “Population Mitochondria Different-Phenotype (%)” value [1]?
Answer: 2%

Question: And the “Population Normal (%)” value [1]?
Answer: 98% and 99%

Question: And the “Population Pyknosed Nuclei (%)” value [1]?
Answer: 5% and 6%

Question: What about the “Population Tubulin-Different-Phenotype (%)” value [1] of the same compound?
Answer: 3%

Question: What about the “Total Cell Count” value [1] of the same compound?
Answer: 208 and 111

Question: And the “Population Apoptotic (%)” value [2]?
Answer: 72% and 66%

Question: What about the “Population Fragmented Nuclei (%)” value [2] of the same compound?
Answer: 34% and 21%

Question: What about the “Population Healthy Nuclei (%)” value [2] of the same compound?
Answer: 55% and 70%

Question: What about the “Population Hoechst High Intensity Objects (%)” value [2] of the same compound?
Answer: 2% and 1%

Question: And the “Population Membrane Permeable-Phenotype (%)” value [2]?
Answer: 8% and 12%

Question: What about the “Population Mitochondria Different-Phenotype (%)” value [2] of the same compound?
Answer: 6% and 7%

Question: And the “Population Mitotic Cells (%)” value [2]?
Answer: 27% and 33%

Question: What about the “Population Normal (%)” value [2] of the same compound?
Answer: 97% and 98%

Question: And the “Population Pyknosed Nuclei (%)” value [2]?
Answer: 10% and 8%

Question: And the “Population Tubulin-Different-Phenotype (%)” value [2]?
Answer: 3% and 9%

Question: What about the “Total Cell Count” value [2] of the same compound?
Answer: 216 and 111

Question: What about the “Population Apoptotic (%)” value [3] of the same compound?
Answer: 76% and 73%

Question: What about the “Population Fragmented Nuclei (%)” value [3] of the same compound?
Answer: 22% and 21%

Question: And the “Population Healthy Nuclei (%)” value [3]?
Answer: 70% and 67%

Question: What about the “Population Hoechst High Intensity Objects (%)” value [3] of the same compound?
Answer: 3% and 0%

Question: And the “Population Membrane Permeable-Phenotype (%)” value [3]?
Answer: 5% and 7%

Question: And the “Population Mitochondria Different-Phenotype (%)” value [3]?
Answer: 3% and 4%

Question: And the “Population Mitotic Cells (%)” value [3]?
Answer: 23% and 26%

Question: And the “Population Normal (%)” value [3]?
Answer: 96% and 99%

Question: And the “Population Pyknosed Nuclei (%)” value [3]?
Answer: 7% and 11%

Question: And the “Population Tubulin-Different-Phenotype (%)” value [3]?
Answer: 3% and 5%

Question: And the “Total Cell Count” value [3]?
Answer: 249 and 135

Question: What about the “Population Apoptotic (%)” value [4] of the same compound?
Answer: 85% and 75%

Question: What about the “Population Fragmented Nuclei (%)” value [4] of the same compound?
Answer: 32% and 20%

Question: What about the “Population Healthy Nuclei (%)” value [4] of the same compound?
Answer: 55% and 73%

Question: And the “Population Hoechst High Intensity Objects (%)” value [4]?
Answer: 3% and 2%

Question: What about the “Population Membrane Permeable-Phenotype (%)” value [4] of the same compound?
Answer: 6% and 17%

Question: What about the “Population Mitochondria Different-Phenotype (%)” value [4] of the same compound?
Answer: 3% and 5%

Question: What about the “Population Mitotic Cells (%)” value [4] of the same compound?
Answer: 14% and 25%

Question: And the “Population Normal (%)” value [4]?
Answer: 96% and 97%

Question: And the “Population Pyknosed Nuclei (%)” value [4]?
Answer: 11% and 6%

Question: And the “Population Tubulin-Different-Phenotype (%)” value [4]?
Answer: 2% and 10%

Question: What about the “Total Cell Count” value [4] of the same compound?
Answer: 243 and 131

Question: What about the “Population Apoptotic (%)” value [5] of the same compound?
Answer: 82% and 94%

Question: And the “Population Fragmented Nuclei (%)” value [5]?
Answer: 18% and 17%

Question: And the “Population Healthy Nuclei (%)” value [5]?
Answer: 72%

Question: What about the “Population Hoechst High Intensity Objects (%)” value [5] of the same compound?
Answer: 2% and 3%

Question: What about the “Population Membrane Permeable-Phenotype (%)” value [5] of the same compound?
Answer: 6% and 2%

Question: And the “Population Mitochondria Different-Phenotype (%)” value [5]?
Answer: 3%

Question: What about the “Population Normal (%)” value [5] of the same compound?
Answer: 97% and 96%

Question: And the “Population Pyknosed Nuclei (%)” value [5]?
Answer: 8% and 10%

Question: And the “Population Tubulin-Different-Phenotype (%)” value [5]?
Answer: 3% and 2%

Question: What about the “Total Cell Count” value [5] of the same compound?
Answer: 341 and 182

Question: And the “Population Apoptotic (%)” value [6]?
Answer: 96% and 83%

Question: And the “Population Fragmented Nuclei (%)” value [6]?
Answer: 29% and 19%

Question: And the “Population Healthy Nuclei (%)” value [6]?
Answer: 60% and 74%

Question: And the “Population Hoechst High Intensity Objects (%)” value [6]?
Answer: 3%

Question: And the “Population Membrane Permeable-Phenotype (%)” value [6]?
Answer: 6% and 10%

Question: What about the “Population Mitochondria Different-Phenotype (%)” value [6] of the same compound?
Answer: 6% and 4%

Question: And the “Population Normal (%)” value [6]?
Answer: 96%

Question: And the “Population Pyknosed Nuclei (%)” value [6]?
Answer: 9% and 6%

Question: And the “Population Tubulin-Different-Phenotype (%)” value [6]?
Answer: 3% and 4%

Question: What about the “Total Cell Count” value [6] of the same compound?
Answer: 303 and 198

Question: Which “Population Apoptotic (%)” value [1] does the source give for COC(c1ccccc1)(c1ccccc1)[C@H](Oc1nc(C)cc(C)n1)C(=O)O [AMBRISENTAN] here?
Answer: 95% and 100%

Question: What about the “Population Fragmented Nuclei (%)” value [1] of the same compound?
Answer: 26% and 21%

Question: And the “Population Healthy Nuclei (%)” value [1]?
Answer: 62% and 72%

Question: And the “Population Hoechst High Intensity Objects (%)” value [1]?
Answer: 2%

Question: What about the “Population Membrane Permeable-Phenotype (%)” value [1] of the same compound?
Answer: 3% and 8%

Question: And the “Population Mitochondria Different-Phenotype (%)” value [1]?
Answer: 0% and 3%

Question: What about the “Population Mitotic Cells (%)” value [1] of the same compound?
Answer: 4% and 0%

Question: What about the “Population Normal (%)” value [1] of the same compound?
Answer: 97%

Question: And the “Population Pyknosed Nuclei (%)” value [1]?
Answer: 10% and 5%

Question: And the “Population Tubulin-Different-Phenotype (%)” value [1]?
Answer: 1%

Question: And the “Total Cell Count” value [1]?
Answer: 209 and 87

Question: And the “Population Apoptotic (%)” value [2]?
Answer: 61% and 100%

Question: And the “Population Fragmented Nuclei (%)” value [2]?
Answer: 28% and 19%

Question: What about the “Population Healthy Nuclei (%)” value [2] of the same compound?
Answer: 63% and 72%

Question: And the “Population Hoechst High Intensity Objects (%)” value [2]?
Answer: 2% and 0%

Question: And the “Population Membrane Permeable-Phenotype (%)” value [2]?
Answer: 4%

Question: And the “Population Mitochondria Different-Phenotype (%)” value [2]?
Answer: 2% and 0%

Question: And the “Population Normal (%)” value [2]?
Answer: 97% and 99%

Question: And the “Population Pyknosed Nuclei (%)” value [2]?
Answer: 7%

Question: What about the “Population Tubulin-Different-Phenotype (%)” value [2] of the same compound?
Answer: 1% and 0%

Question: And the “Total Cell Count” value [2]?
Answer: 232 and 104

Question: What about the “Population Apoptotic (%)” value [3] of the same compound?
Answer: 95% and 100%

Question: And the “Population Fragmented Nuclei (%)” value [3]?
Answer: 27% and 23%

Question: What about the “Population Healthy Nuclei (%)” value [3] of the same compound?
Answer: 63% and 66%

Question: What about the “Population Hoechst High Intensity Objects (%)” value [3] of the same compound?
Answer: 0%

Question: And the “Population Membrane Permeable-Phenotype (%)” value [3]?
Answer: 4% and 1%

Question: What about the “Population Mitochondria Different-Phenotype (%)” value [3] of the same compound?
Answer: 1% and 2%

Question: And the “Population Mitotic Cells (%)” value [3]?
Answer: 4% and 0%

Question: What about the “Population Normal (%)” value [3] of the same compound?
Answer: 99%

Question: And the “Population Pyknosed Nuclei (%)” value [3]?
Answer: 8% and 10%

Question: And the “Population Tubulin-Different-Phenotype (%)” value [3]?
Answer: 1%

Question: And the “Total Cell Count” value [3]?
Answer: 248 and 111

Question: And the “Population Apoptotic (%)” value [4]?
Answer: 84% and 80%

Question: And the “Population Fragmented Nuclei (%)” value [4]?
Answer: 25% and 13%

Question: What about the “Population Healthy Nuclei (%)” value [4] of the same compound?
Answer: 65% and 77%

Question: What about the “Population Hoechst High Intensity Objects (%)” value [4] of the same compound?
Answer: 1% and 0%

Question: And the “Population Membrane Permeable-Phenotype (%)” value [4]?
Answer: 7%

Question: And the “Population Mitochondria Different-Phenotype (%)” value [4]?
Answer: 2%

Question: And the “Population Mitotic Cells (%)” value [4]?
Answer: 16% and 20%

Question: And the “Population Normal (%)” value [4]?
Answer: 98% and 100%

Question: And the “Population Pyknosed Nuclei (%)” value [4]?
Answer: 9% and 8%

Question: What about the “Population Tubulin-Different-Phenotype (%)” value [4] of the same compound?
Answer: 3% and 5%

Question: And the “Total Cell Count” value [4]?
Answer: 273 and 115

Question: And the “Population Apoptotic (%)” value [5]?
Answer: 89% and 93%

Question: What about the “Population Fragmented Nuclei (%)” value [5] of the same compound?
Answer: 17%

Question: And the “Population Healthy Nuclei (%)” value [5]?
Answer: 70% and 72%

Question: What about the “Population Hoechst High Intensity Objects (%)” value [5] of the same compound?
Answer: 2%

Question: And the “Population Membrane Permeable-Phenotype (%)” value [5]?
Answer: 2% and 0%

Question: And the “Population Mitochondria Different-Phenotype (%)” value [5]?
Answer: 1%

Question: What about the “Population Mitotic Cells (%)” value [5] of the same compound?
Answer: 10% and 6%

Question: What about the “Population Normal (%)” value [5] of the same compound?
Answer: 97%

Question: What about the “Population Pyknosed Nuclei (%)” value [5] of the same compound?
Answer: 11% and 10%

Question: And the “Population Tubulin-Different-Phenotype (%)” value [5]?
Answer: 0%

Question: What about the “Total Cell Count” value [5] of the same compound?
Answer: 333 and 151

Question: What about the “Population Apoptotic (%)” value [6] of the same compound?
Answer: 87% and 81%

Question: And the “Population Fragmented Nuclei (%)” value [6]?
Answer: 21% and 13%

Question: What about the “Population Healthy Nuclei (%)” value [6] of the same compound?
Answer: 68% and 79%

Question: And the “Population Hoechst High Intensity Objects (%)” value [6]?
Answer: 3% and 0%

Question: What about the “Population Membrane Permeable-Phenotype (%)” value [6] of the same compound?
Answer: 4% and 2%

Question: What about the “Population Mitochondria Different-Phenotype (%)” value [6] of the same compound?
Answer: 2% and 0%

Question: What about the “Population Mitotic Cells (%)” value [6] of the same compound?
Answer: 12% and 18%

Question: What about the “Population Normal (%)” value [6] of the same compound?
Answer: 96% and 100%

Question: What about the “Population Pyknosed Nuclei (%)” value [6] of the same compound?
Answer: 10% and 6%

Question: And the “Population Tubulin-Different-Phenotype (%)” value [6]?
Answer: 3% and 2%

Question: What about the “Total Cell Count” value [6] of the same compound?
Answer: 388 and 174
